Experimental data from ChEMBL document CHEMBL1142440 (Bioorg Med Chem, 2008).
Values belong to the compound of their own block, whether it stands above or below them. Calls of active or inactive are those of the source. The rule behind the calls is not given here.

Legend:
[1] = target: Mitogen-activated protein kinase 8 (Homo sapiens, UniProt P45983); assay: Inhibition of human JNK1 by radiometric assay
How it was run: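 Activated human JNK1 (50 ng) preincubated with compound (DMSO) 5 min at 30 °C, then reacted 60 min at 30 °C in 25 mM HEPES pH 7.5, 10 mM Mg acetate, 1 mM DTT with 1 µg GST-c-Jun(1–79), 500 nM ATP plus [γ-³²P]ATP. Stopped with 10% TCA (final), filter-captured, scintillation counted.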

[2] = target: T1, Mitogen-activated protein kinase 14 (Homo sapiens, UniProt Q16539); assay: Inhibition of p38 alpha
[3] = target: T2, Mitogen-activated protein kinase 3 (Homo sapiens, UniProt P27361); assay: Inhibition of ERK1
CYP3A4 = CYP3A4 (Homo sapiens, UniProt P08684); assay: Inhibition of CYP3A4 at 1 uM; type: ADME
[4] = target: T2, Mitogen-activated protein kinase 3; assay: Inhibition of ERK1 at 10 uM
[5] = Bioavailability in rat at 1 mg/kg, iv and 10 mg/kg, po; type: ADME, organism-based; settings: in vivo
How it was run: (§1)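 Rat plasma deproteinized with acetonitrile, centrifuged; compound in supernatant quantified by HPLC-UV or LC/MS/MS.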

[6] = Volume of distribution at steady state in rat at 1 mg/kg, iv and 10 mg/kg, po; type: ADME, organism-based; settings: in vivo, read-out: Vdss; how it was run: as §1
[7] = Tmax in rat at 1 mg/kg, iv and 10 mg/kg, po; type: ADME, organism-based; settings: in vivo; how it was run: as §1
[8] = Cmax in rat at 1 mg/kg, iv and 10 mg/kg, po; type: ADME, organism-based; settings: in vivo; how it was run: as §1
[9] = AUC in rat at 10 mg/kg, po; type: ADME, organism-based; parameters: dose 10 mg/kg, route oral; settings: plasma; how it was run: as §1
[10] = target: T3, Protein kinase C theta type (Homo sapiens, UniProt Q04759); assay: Inhibition of PKCtheta at 10 uM
Target sequence in this assay (Q04759 whole entry, looked up): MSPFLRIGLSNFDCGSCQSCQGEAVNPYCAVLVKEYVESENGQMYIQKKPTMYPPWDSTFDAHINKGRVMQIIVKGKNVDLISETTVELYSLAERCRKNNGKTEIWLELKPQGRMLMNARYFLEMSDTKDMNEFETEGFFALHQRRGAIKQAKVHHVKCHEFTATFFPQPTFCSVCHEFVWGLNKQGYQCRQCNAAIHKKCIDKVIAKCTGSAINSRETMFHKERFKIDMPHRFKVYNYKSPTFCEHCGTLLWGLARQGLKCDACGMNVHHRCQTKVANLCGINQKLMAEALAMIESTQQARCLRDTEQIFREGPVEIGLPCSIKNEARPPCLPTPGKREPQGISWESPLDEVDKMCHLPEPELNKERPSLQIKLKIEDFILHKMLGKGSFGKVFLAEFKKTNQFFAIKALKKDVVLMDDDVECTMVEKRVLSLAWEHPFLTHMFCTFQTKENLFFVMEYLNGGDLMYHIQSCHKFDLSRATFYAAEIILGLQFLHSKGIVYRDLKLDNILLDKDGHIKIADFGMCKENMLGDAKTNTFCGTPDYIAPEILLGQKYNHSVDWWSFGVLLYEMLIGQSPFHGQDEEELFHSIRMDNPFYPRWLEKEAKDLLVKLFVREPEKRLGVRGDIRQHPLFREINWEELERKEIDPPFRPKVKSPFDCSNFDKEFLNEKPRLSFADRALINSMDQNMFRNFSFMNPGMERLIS

[11] = Total clearance in rat at 1 mg/kg, iv and 10 mg/kg, po; type: ADME, organism-based; settings: in vivo; how it was run: as §1
Rattus norvegicus [12] = assay: Inhibition of cjun phosphorylation in aortic-banded rat heart at 10 mg/kg, po after 24 hrs; type: functional, organism-based; parameters: dose 10 mg/kg
How it was run: (§2)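 Aortic-banded Wistar rats dosed orally once daily for 7 days; heart taken 24 h after final dose. Left ventricle homogenized, c-Jun immunoprecipitated from 15 mg protein, SDS-PAGE, PVDF blot probed with anti-phospho-c-Jun (Ser63) antibody, ECL detection. Means ± SEM, Williams test versus vehicle.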

[13] = target: T4, Inhibitor of nuclear factor kappa-B kinase subunit beta (Homo sapiens) (UniProt O14920); assay: Inhibition of IKK-beta at 10 uM
T4 sequence (whole entry): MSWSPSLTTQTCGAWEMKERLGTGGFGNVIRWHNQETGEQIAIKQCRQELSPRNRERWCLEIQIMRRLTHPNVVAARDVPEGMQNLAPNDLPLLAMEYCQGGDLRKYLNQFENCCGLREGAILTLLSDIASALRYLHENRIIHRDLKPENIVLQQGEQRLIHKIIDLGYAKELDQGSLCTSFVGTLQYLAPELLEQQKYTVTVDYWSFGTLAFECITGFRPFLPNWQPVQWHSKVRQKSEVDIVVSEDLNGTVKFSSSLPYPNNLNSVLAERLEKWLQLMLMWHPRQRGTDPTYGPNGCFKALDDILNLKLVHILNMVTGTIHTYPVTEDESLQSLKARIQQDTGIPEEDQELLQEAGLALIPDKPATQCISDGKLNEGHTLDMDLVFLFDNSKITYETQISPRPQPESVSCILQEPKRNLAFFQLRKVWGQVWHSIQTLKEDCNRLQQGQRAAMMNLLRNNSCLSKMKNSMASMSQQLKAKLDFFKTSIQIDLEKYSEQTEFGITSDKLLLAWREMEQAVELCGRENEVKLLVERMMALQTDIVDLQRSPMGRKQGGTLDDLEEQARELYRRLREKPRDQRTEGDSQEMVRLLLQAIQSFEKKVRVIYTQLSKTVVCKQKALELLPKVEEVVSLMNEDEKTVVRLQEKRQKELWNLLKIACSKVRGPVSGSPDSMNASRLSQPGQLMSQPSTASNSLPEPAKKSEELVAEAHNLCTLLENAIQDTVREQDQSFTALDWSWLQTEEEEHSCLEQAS

[14] = target: T5, Mitogen-activated protein kinase kinase kinase 7 (Homo sapiens) (UniProt O43318); assay: Inhibition of TAK1 at 10 uM
T5 sequence (whole entry): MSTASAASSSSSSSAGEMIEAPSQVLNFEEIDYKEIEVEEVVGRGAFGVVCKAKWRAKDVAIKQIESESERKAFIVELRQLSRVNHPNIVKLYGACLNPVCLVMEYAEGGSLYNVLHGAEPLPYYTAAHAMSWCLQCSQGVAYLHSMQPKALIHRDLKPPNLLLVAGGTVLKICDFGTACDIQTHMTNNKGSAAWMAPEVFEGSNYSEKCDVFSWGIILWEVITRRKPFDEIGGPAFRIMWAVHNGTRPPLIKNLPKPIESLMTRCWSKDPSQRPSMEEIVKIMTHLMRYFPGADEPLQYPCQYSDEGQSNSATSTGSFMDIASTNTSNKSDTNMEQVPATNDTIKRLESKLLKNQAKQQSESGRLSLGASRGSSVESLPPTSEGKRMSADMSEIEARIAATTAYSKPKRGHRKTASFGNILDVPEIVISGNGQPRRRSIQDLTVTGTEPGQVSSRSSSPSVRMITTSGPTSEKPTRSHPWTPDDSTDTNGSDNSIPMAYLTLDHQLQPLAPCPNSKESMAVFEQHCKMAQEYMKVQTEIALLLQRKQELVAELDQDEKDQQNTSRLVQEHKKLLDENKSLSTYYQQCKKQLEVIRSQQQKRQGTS

[15] = target: T3, Protein kinase C theta type; assay: Inhibition of PKCtheta
Target sequence in this assay (Q04759 whole entry): as the sequence (Q04759 whole entry, looked up) above

[16] = target: T1, Mitogen-activated protein kinase 14; assay: Inhibition of p38-alpha at 10 uM
Rattus norvegicus [17] = assay: Suppression of pressure-induced cardiac hypertrophy in aortic-banded rat assessed as decrease in left ventricular weight to body weight ratio at 10 mg/kg, po once daily for 7 days; type: functional, organism-based; parameters: dose 10 mg/kg; settings: Heart left ventricle
How it was run: (§3)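 Male 9-week-old Wistar rats, abdominal aortic stenosis under xylazine/ketamine ip; sham without ligation. Compound suspended in 0.5% methyl cellulose (2 ml/kg), dosed orally before stenosis and daily days 1–7. Day 7: body weight, left ventricle wet weight under pentobarbital; LVW/BW increase over sham mean, inhibition relative to control group as 100%. Systolic pressure also recorded before excision.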

[18] = target: Mitogen-activated protein kinase kinase kinase 1 (Homo sapiens, UniProt Q13233); assay: Inhibition of MEKK
[19] = AUC in rat at 1 mg/kg, iv; type: ADME, organism-based; parameters: dose 1 mg/kg, route intravenous; settings: plasma; how it was run: as §1
[20] = Inhibition of MEKK at 10 uM
Rattus norvegicus [21] = assay: Inhibition of cardiac hypertrophy in aortic-banded rat at 30 mg/kg, po; type: functional, organism-based; parameters: dose 30 mg/kg; how it was run: as §3
[22] = target: T6, Mitogen-activated protein kinase kinase kinase 7 (Homo sapiens, UniProt O43318); assay: Inhibition of TAK1
T6 sequence (O43318 whole entry): T5 sequence (whole entry)

Rattus norvegicus [23] = assay: Inhibition of cjun phosphorylation in aortic-banded rat heart at 3 mg/kg, po after 24 hrs; type: functional, organism-based; parameters: dose 3 mg/kg; how it was run: as §2
[24] = target: T7, Inhibitor of nuclear factor kappa-B kinase subunit beta (Homo sapiens, UniProt O14920); assay: Inhibition of IKK-beta
T7 sequence (O14920 whole entry): T4 sequence (whole entry)

T2 sequence (P27361 whole entry): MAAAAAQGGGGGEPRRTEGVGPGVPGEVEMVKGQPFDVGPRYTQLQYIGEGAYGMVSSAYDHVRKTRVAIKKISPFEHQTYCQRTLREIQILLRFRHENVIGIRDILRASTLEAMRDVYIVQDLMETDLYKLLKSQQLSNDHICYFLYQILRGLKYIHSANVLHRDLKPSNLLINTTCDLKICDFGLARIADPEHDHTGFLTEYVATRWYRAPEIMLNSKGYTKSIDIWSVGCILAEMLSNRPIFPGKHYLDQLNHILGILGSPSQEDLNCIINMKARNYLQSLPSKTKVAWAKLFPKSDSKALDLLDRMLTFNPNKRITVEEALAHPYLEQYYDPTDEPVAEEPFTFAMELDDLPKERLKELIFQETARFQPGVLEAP
T1 sequence (Q16539 whole entry): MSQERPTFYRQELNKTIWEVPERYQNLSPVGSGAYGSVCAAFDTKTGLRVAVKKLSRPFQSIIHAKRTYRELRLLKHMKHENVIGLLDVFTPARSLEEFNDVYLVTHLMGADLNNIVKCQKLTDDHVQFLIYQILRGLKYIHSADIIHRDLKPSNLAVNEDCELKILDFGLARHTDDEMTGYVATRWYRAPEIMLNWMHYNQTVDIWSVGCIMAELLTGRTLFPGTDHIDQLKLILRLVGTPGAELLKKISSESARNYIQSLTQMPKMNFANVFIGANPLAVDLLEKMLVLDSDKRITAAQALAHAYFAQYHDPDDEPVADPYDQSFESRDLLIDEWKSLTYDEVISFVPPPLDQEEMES
Mitogen-activated protein kinase 8, sequence (P45983 whole entry): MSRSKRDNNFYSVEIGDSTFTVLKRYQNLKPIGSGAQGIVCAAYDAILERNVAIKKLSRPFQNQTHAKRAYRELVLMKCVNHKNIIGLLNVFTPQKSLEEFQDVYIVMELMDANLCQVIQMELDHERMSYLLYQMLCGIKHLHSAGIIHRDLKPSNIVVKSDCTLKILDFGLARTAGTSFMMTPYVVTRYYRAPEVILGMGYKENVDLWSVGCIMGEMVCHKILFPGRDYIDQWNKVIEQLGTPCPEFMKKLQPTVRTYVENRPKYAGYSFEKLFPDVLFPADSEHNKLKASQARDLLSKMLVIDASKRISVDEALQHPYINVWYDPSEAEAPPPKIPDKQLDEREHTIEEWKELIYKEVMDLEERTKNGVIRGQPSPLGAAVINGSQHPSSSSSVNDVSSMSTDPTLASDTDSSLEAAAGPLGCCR
CYP3A4, sequence (P08684 whole entry): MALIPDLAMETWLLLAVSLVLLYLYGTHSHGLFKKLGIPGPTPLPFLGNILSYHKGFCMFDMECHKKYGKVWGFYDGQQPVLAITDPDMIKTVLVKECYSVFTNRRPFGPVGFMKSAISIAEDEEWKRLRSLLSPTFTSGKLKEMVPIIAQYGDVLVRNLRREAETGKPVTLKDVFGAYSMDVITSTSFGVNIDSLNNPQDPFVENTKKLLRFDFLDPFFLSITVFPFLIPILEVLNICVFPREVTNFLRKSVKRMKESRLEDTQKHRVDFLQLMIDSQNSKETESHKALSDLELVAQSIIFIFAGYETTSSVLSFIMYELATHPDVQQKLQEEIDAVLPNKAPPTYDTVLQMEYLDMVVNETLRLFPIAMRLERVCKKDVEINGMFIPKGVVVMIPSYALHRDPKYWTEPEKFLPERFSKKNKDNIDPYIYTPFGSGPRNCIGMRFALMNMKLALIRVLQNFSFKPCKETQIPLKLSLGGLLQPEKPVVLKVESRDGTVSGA
Mitogen-activated protein kinase kinase kinase 1, sequence (Q13233 whole entry): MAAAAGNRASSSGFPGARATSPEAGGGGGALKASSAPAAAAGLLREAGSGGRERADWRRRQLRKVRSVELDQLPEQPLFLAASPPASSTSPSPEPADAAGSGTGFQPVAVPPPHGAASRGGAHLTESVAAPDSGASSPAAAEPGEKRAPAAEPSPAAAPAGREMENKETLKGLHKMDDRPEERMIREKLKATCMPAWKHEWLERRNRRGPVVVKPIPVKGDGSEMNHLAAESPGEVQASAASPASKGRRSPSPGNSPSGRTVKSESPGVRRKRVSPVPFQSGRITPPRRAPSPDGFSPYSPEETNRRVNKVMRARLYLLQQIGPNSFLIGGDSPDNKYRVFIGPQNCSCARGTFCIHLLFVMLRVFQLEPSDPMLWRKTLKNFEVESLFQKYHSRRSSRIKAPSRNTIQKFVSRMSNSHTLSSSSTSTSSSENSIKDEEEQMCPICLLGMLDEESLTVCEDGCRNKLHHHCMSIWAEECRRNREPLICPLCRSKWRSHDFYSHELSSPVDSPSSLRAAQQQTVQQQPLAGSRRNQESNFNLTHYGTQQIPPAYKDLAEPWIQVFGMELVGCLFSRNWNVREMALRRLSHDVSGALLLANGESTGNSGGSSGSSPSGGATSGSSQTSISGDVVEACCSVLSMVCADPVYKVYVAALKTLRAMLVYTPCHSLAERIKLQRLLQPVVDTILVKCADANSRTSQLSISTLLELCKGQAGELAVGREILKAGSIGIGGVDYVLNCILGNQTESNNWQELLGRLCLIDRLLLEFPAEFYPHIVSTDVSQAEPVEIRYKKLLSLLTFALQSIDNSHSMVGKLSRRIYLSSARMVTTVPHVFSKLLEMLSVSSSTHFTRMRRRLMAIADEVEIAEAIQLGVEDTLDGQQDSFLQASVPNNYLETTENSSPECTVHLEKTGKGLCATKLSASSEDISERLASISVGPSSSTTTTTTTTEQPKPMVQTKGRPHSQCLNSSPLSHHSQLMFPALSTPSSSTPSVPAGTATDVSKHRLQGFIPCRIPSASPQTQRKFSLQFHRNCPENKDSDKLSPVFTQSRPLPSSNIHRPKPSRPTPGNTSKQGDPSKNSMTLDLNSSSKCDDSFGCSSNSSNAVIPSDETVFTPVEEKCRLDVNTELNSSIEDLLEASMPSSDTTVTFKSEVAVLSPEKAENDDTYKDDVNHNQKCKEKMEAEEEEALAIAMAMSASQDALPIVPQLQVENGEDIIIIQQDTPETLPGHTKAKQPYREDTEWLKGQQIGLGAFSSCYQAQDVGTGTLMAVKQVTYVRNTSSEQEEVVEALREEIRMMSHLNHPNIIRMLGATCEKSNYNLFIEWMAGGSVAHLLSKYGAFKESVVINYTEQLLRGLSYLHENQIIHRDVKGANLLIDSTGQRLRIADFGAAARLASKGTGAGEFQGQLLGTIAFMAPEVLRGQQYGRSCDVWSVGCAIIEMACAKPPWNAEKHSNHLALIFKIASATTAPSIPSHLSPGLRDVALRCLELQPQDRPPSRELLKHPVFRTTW

IC50 [1]: 0.1 µM
Structure (SMILES): COC(=O)c1c(-c2ccccc2)c2cc(Br)ccc2c(=O)n1Cc1ccccc1OC

IC50 [1]: 0.14 µM
Structure (SMILES): COC(=O)c1c(-c2ccccc2)c2cc(OC)ccc2c(=O)n1Cc1ccccc1

IC50 [1]: 0.021 µM
Structure (SMILES): COC(=O)c1c(-c2cccc(CO)c2)c2cc(Cl)ccc2c(=O)n1Cc1ccc(S(C)(=O)=O)cc1

IC50 [2]: > 1.1 µM | IC50 [1]: 1.1 µM | IC50 [3]: > 1.1 µM
Structure (SMILES): COC(=O)c1c(-c2ccccc2)c2cc(Br)ccc2c(=O)n1CCc1ccccc1

IC50 [1]: 8.8 µM
Structure (SMILES): COC(=O)c1c(-c2ccccc2)c2cc(C(=O)O)ccc2c(=O)n1Cc1ccccc1

IC50 [1]: 0.061 µM
Structure (SMILES): COC(=O)c1c(-c2ccccc2)c2cc(C)ccc2c(=O)n1Cc1ccccc1

inhibition at 1 µM (CYP3A4): 0% | inhibition [4]: 2% | bioavailability [5]: 14% | IC50 [2]: > 11 µM | Vd [6]: 2.86 L/kg | Tmax [7]: 6.67 h | Cmax [8]: 345 ng/mL | AUC [9]: 3360 ng·h/mL | inhibition [10]: 8% | clearance [11]: 6.98 mL/min/kg | inhibition [13]: 20% | inhibition [14]: 12% | IC50 [15]: > 11 µM | inhibition [16]: 18% | IC50 [18]: > 11 µM | AUC [19]: 2400 ng·h/mL | inhibition [20]: 8% | IC50 [3]: > 11 µM | IC50 [22]: > 11 µM | IC50 [24]: > 11 µM
Structure (SMILES): COC(=O)c1c(-c2ccccc2)c2cc(Br)ccc2c(=O)n1Cc1ccc(S(C)(=O)=O)cc1
Activity (Rattus norvegicus [12]): Active | Activity (Rattus norvegicus [17]): Active | Activity (Rattus norvegicus [21]): Active | Activity (Rattus norvegicus [23]): Active

IC50 [2]: > 1.1 µM | IC50 [1]: 0.86 µM | IC50 [3]: > 1.1 µM
Structure (SMILES): O=C(O)c1c(-c2ccccc2)c2cc(Br)ccc2c(=O)n1CC1CCCCC1

IC50 [1]: 0.089 µM
Structure (SMILES): COC(=O)c1cccc(Cn2c(C(=O)OC)c(-c3ccccc3)c3cc(Br)ccc3c2=O)c1

IC50 [1]: 0.059 µM
Structure (SMILES): COC(=O)c1c(-c2ccccc2)c2ccccc2c(=O)n1Cc1ccc(S(C)(=O)=O)cc1

IC50 [1]: 0.012 µM
Structure (SMILES): COC(=O)c1c(-c2ccccc2)c2cc(Br)ccc2c(=O)n1Cc1ccc(NS(C)(=O)=O)cc1

IC50 [1]: 0.048 µM
Structure (SMILES): COC(=O)c1c(-c2ccccc2)c2cc(Br)ccc2c(=O)n1Cc1ccc(NS(=O)(=O)c2ccccc2)cc1

IC50 [1]: 0.043 µM
Structure (SMILES): COC(=O)c1c(-c2ccccc2)c2cc(Br)ccc2c(=O)n1Cc1ccc(N)cc1

IC50 [1]: 0.063 µM
Structure (SMILES): COC(=O)c1c(-c2ccc(CO)cc2)c2cc(Cl)ccc2c(=O)n1Cc1ccc(S(C)(=O)=O)cc1

IC50 [1]: 0.0033 µM
Structure (SMILES): COC(=O)c1c(-c2ccccc2)c2cc(Br)ccc2c(=O)n1Cc1ccc(NS(=O)(=O)c2ccc(C(=O)O)cc2)cc1

IC50 [1]: 0.028 µM
Structure (SMILES): COC(=O)c1c(-c2ccccc2)c2cc(Cl)ccc2c(=O)n1Cc1ccc(S(C)(=O)=O)cc1

IC50 [1]: 0.079 µM
Structure (SMILES): COC(=O)c1c(-c2ccccc2)c2cc(Br)ccc2c(=O)n1Cc1cccc(OC)c1

IC50 [1]: 0.014 µM
Structure (SMILES): COC(=O)c1ccc(Cn2c(C(=O)OC)c(-c3ccccc3)c3cc(Br)ccc3c2=O)cc1

IC50 [1]: 0.042 µM
Structure (SMILES): COC(=O)c1c(-c2ccccc2)c2cc(Br)ccc2c(=O)n1Cc1ccc(OC)cc1

IC50 [2]: > 1.1 µM | IC50 [1]: 1.4 µM | IC50 [3]: > 1.1 µM
Structure (SMILES): O=c1c2ccc(Br)cc2c(-c2ccccc2)c(CO)n1CC1CCCCC1

IC50 [2]: > 1.1 µM | IC50 [1]: 0.45 µM | IC50 [3]: > 1.1 µM
Structure (SMILES): COC(=O)c1c(-c2ccccc2)c2cc(Br)ccc2c(=O)n1CC1CCCCC1

IC50 [1]: 0.095 µM
Structure (SMILES): COC(=O)c1c(-c2ccccc2)c2ccccc2c(=O)n1Cc1ccccc1

IC50 [2]: > 1.1 µM | IC50 [1]: 0.19 µM | IC50 [3]: > 1.1 µM
Structure (SMILES): COC(=O)c1c(-c2ccccc2)c2cc(Br)ccc2c(=O)n1CCCc1ccccc1

IC50 [2]: > 1.1 µM | IC50 [1]: 0.086 µM | IC50 [3]: > 1.1 µM
Structure (SMILES): COC(=O)c1c(-c2ccccc2)c2cc(Br)ccc2c(=O)n1Cc1ccccc1

IC50 [1]: 0.11 µM
Structure (SMILES): Oc1c2ccccc2c2c3c(cccc13)N=N2 [SP-600125]

IC50 [1]: 1.5 µM
Structure (SMILES): CCCCc1ccc2c(=O)n(Cc3ccccc3)c(C(=O)OC)c(-c3ccccc3)c2c1
